Published values of several laboratories.
Protocols differ between the studies behind these lines.
Cell line: HEK293
Observed: cell growth or viability

SMILES | assay | conditions | quantity | result
O=C(N/N=C/c1ccc([N+](=O)[O-])o1)c1cn(Cc2ccccc2)c2ccc([N+](=O)[O-])cc2c1=O | resazurin | 48 h | CC50 | > 20 µM
COC1=CC2=[N+](C)CCc3c[nH]c(c32)C1=O | MTT | 72 h | CC50 | 12.5 µM
O=C(Nc1ccc(C(F)(F)F)nn1)c1cccc(C(F)(F)F)c1 | resazurin | 48 h | CC50 | > 20 µM
CCCc1cc(=O)oc2cc(OCc3cc(=O)c(O)co3)ccc12 | CCK-8 | 36 µM, 24 h | viability | 94%
O=C1C=C2NCCc3c[nH]c(c32)C1=O | MTT | 72 h | CC50 | 50 µM
Cc1ccc(Cn2cc(C(=O)N/N=C/c3ccc([N+](=O)[O-])s3)c(=O)c3cc(Cl)c(Cl)cc32)cc1 | resazurin | 48 h | CC50 | > 20 µM
COc1ccccc1C(=O)/C=C/c1cn(Cc2cn(-c3ccnc4cc(Cl)ccc34)nn2)c2ccccc12 | MTT | 100 µM, 24 h | viability | > 90%
Cn1cc2c3c1C(=O)C(NCCc1ccc(O)cc1)=CC3=NCC2 | MTT | 72 h | CC50 | 2.5 µM
NNC(=O)c1cn(Cc2ccccc2)c2ccc(Oc3ccccc3)cc2c1=O | resazurin | 48 h | CC50 | > 20 µM
O=C(Nc1ccc(C(F)(F)F)cc1)c1cccc(C(F)(F)F)c1 | resazurin | 48 h | CC50 | 9.25 µM
Cc1ccc(Cn2cc(C(=O)NN)c(=O)c3cc(Oc4ccccc4)ccc32)cc1 | resazurin | 48 h | CC50 | > 20 µM
O=C(Nc1ccc(Cl)c(Cl)c1)c1cccc(C(F)(F)F)c1 | resazurin | 48 h | CC50 | 10.1 µM
Cc1ccc(Cn2cc(C(=O)N/N=C/c3ccc([N+](=O)[O-])o3)c(=O)c3cc([N+](=O)[O-])ccc32)cc1 | resazurin | 48 h | CC50 | > 20 µM
O=C1c2[nH]cc3c2C(=NCC3)c2c(-c3ccc(O)cc3)c[nH]c21 | MTT | 72 h | CC50 | 0.2 µM
O=C(Nc1ccc(Br)nn1)c1cccc(F)c1 | resazurin | 48 h | CC50 | > 20 µM
